Converted amounts (≈) assume the structure as drawn.
What was measured:
[1] = Evaluated for the solubility in aqueous solution at pH 5.0; format: ADME
How it was run: (§1)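 Excess compound was stirred in 0.16 M phosphate buffer at room temperature, 60 min at pH 5.0 or 30 min at pH 7.4, with pH held constant. The mixture was filtered (0.45 µm) and the filtrate quantified by reversed-phase HPLC.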

[2] = Evaluated for the solubility in aqueous solution at pH 7.4; format: ADME; how it was run: as §1
[3] = Evaluated for the time by which 50% of total naproxen is formed in 80% human serum at a pH of 7.4; format: ADME; details: pH 7.4
How it was run: (§2)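 Human serum diluted to 80% with 0.16 M phosphate buffer pH 7.4, 37 °C. Prodrug dissolved in buffer, then preheated serum added. Aliquots were quenched in ethanol and centrifuged, and the supernatant was analysed by HPLC for remaining prodrug and released naproxen. Pseudo-first-order t1/2 came from the slope of log remaining prodrug vs time. f50% is the time at which 50% of total naproxen formed. Mean of n = 2.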

[4] = Evaluated for 50% hydrolysis rate in 80% human serum at a pH of 7.4; format: ADME; details: pH 7.4; how it was run: as §2
[5] = Evaluated for 50% hydrolysis rate in phosphate buffer at pH 7.4 at 37 degrees C; format: ADME
How it was run: (§3)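 Chemical stability in phosphate buffer (0.16 M, ionic strength 0.5) at pH 7.4 or 5.0, in a 37 °C thermostatted water bath. Samples were taken at intervals and analysed by HPLC for remaining prodrug. Pseudo-first-order t1/2 was calculated from the slope of the linear part of log remaining prodrug vs time.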

Homo sapiens [6] = organism: Homo sapiens; test: Evaluated for the Steady-state fluxes (Jss) for delivery of total Naproxen species through excised human skin in vitro in Isotonic phosphate buffer (0.05 M) at pH 5.0; format: ADME
How it was run: (§4)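 Excised postmortem human skin, epidermis heat-separated (60 °C water, 2 min), dried, frozen, then rehydrated and mounted in Franz-type diffusion cells (area 0.71 cm2). Donor was a saturated suspension in 0.05 M phosphate buffer at the stated pH. Receptor was isotonic 0.05 M phosphate pH 7.4, stirred at 37 °C and sampled at intervals. Total naproxen, intermediate and prodrug were measured by HPLC. Jss is the steady-state slope per area; mean ± SE, n = 3-12.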

Homo sapiens [7] = organism: Homo sapiens; test: Evaluated for the Steady-state fluxes (Jss) for delivery of total Naproxen species through excised human skin in Vitro in Isotonic phosphate buffer (0.05 M) at pH 7.4; format: ADME; how it was run: as §4
[8] = Evaluated for the apparent partition coefficient between 1-octanol and phosphate buffer at pH 5.0.; format: physicochemical; details: 1-octanol/phosphate buffer
How it was run: (§5)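 Shake-flask log Papp at room temperature. Compound in phosphate buffer (pH 5.0 or 7.4) was shaken with buffer-saturated 1-octanol for 30 min (pH 5.0) or 15 min (pH 7.4), and phases were separated by centrifugation. Buffer-phase concentration was measured by HPLC before and after partitioning.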

[9] = Evaluated for 50% hydrolysis rate in phosphate buffer at 5.0 at 37 degrees C; format: ADME; details: pH 5; how it was run: as §3
[10] = Evaluated for the apparent partition coefficient between 1-octanol and phosphate buffer at pH 7.4; format: physicochemical; details: 1-octanol/phosphate buffer; how it was run: as §5
[11] = Evaluated for the hydrolysis rate in 80% human serum (mean; n=2) at a pH of 7.4; format: ADME; details: pH 7.4; how it was run: as §2
[12] = Evaluated for the hydrolysis rate in phosphate buffer at 5.0 at 37 degrees Centigrade.; format: ADME; details: pH 5; how it was run: as §3
[13] = Evaluated for the hydrolysis rate in phosphate buffer at pH 7.4 at 37 degrees Centigrade; format: ADME; how it was run: as §3
Homo sapiens [14] = organism: Homo sapiens; test: Evaluated for the Steady-state fluxes (Jss) for delivery of total Naproxen species through excised human skin in vitro in isotonic phosphate buffer (0.05 M) at pH 5.0; format: ADME; how it was run: as §4
Homo sapiens [15] = organism: Homo sapiens; test: Evaluated for the Steady-state fluxes (Jss) for delivery of total Naproxen species through excised human skin in vitro in isotonic phosphate buffer (0.05 M) at pH 7.4; format: ADME; how it was run: as §4
Homo sapiens [16] = organism: Homo sapiens; test: Evaluated for the Steady-state fluxes (Jss) for delivery of total Naproxen species through excised human skin in Vitro in Isotonic phosphate buffer (0.05 M) at pH 5.0; format: ADME; how it was run: as §4

Row | Compound | solubility [1] [mM] | solubility [2] [mM] | 50% naproxen formed [3] [min] | half-life [4] [h] | half-life [5] [h] | Jss (Homo sapiens [6]) [nM hr-1 cm**-2] | Jss (Homo sapiens [7]) [nM hr-1 cm**-2] | logD [8] | half-life [9] [h] | logD [10] | half-life [11] [min] | half-life [12] [h] | half-life [13] [h] | Jss (Homo sapiens [14]) [nM hr-1 cm**-2] | Jss (Homo sapiens [15]) [nM hr-1 cm**-2] | Jss (Homo sapiens [16]) [nM hr-1 cm**-2]
1 | COc1ccc2cc(C(C)C(=O)OCCCCOC(=O)CCCN3CCN(C)CC3)ccc2c1 (configuration not stated) | 61 (≈ 28700 µg/mL) | 50 (≈ 23500 µg/mL) | 3 | 0.0167 | 48 | 1.2 | 13.2 | 1.41 | 893 | 2.69 |  |  |  |  |  | 
2 | COc1ccc2cc(C(C)C(=O)OCCCCOC(=O)CN3CCOCC3)ccc2c1 (configuration not stated) |  |  | 11 | 0.217 |  |  |  |  |  |  |  |  |  |  |  | 
3 | COc1ccc2cc(C(C)C(=O)OCCCCOC(=O)CCN3CCN(C)CC3)ccc2c1 (configuration not stated) | 142 (≈ 64700 µg/mL) | 432 (≈ 197000 µg/mL) | 5 |  |  |  |  | 1.2 |  | 3.04 | 4 | 432 | 16.8 | 0.6 | 7.7 | 
4 | COc1ccc2cc(C(C)C(=O)OCCOC(=O)CN3CCOCC3)ccc2c1 (configuration not stated) | 0.05 (≈ 20.1 µg/mL) | 0.07 (≈ 28.1 µg/mL) | 25 | 0.333 | 33.6 |  |  | 2.62 | 161 | 2.14 |  |  |  | 0.6 | 0.7 | 
5 | COc1ccc2cc(C(C)C(=O)OCCOC(=O)CN3CCN(C)CC3)ccc2c1 (configuration not stated) | 5.3 (≈ 2200 µg/mL) | 4.1 (≈ 1700 µg/mL) | 22 | 0.433 | 57.6 |  | 24.6 | 0.43 | 1600 | 1.16 |  |  |  |  |  | 2.2
6 | COc1ccc2cc(C(C)C(=O)OCCCCOC(=O)CN3CCN(C)CC3)ccc2c1 (configuration not stated) | 16.2 (≈ 7170 µg/mL) | 8.8 (≈ 3890 µg/mL) | 7 | 0.05 | 182 |  | 7.2 | 0.94 | 1920 | 1.3 |  |  |  |  |  | 0.2
